These results are taken from ChEMBL document CHEMBL3875225, “Design, synthesis and biological evaluation of 7-(aryl)-2,3-dihydro-[1,4]dioxino[2,3-g]quinoline derivatives as potential Hsp90 inhibitors and anticancer agents” (Bioorg Med Chem, 2017).

The source made the active and inactive calls. The calls are words filed in the database; no cut-off is given here. Where only a bound is given, the exact number is not on record here.

The target of data set [1] is T1, Heat shock protein HSP90 (Homo sapiens) (UniProt P07900+P08238). As to the kind of experiment: Inhibition of HSP90 in human MCF7 cells assessed as decrease in Her2 protein expression at 50 uM after 24 hrs by Western blot method relative to control. In kind it is cell-based. The gist of the method: (§1)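 MCF-7 cells seeded at 10⁶ per 25 cm² flask and treated 24 h with 50 µM compound; DMSO vehicle control, 0.5 μM 17-AAG reference. Lysis in Tris-HCl pH 7.4 buffer with protease/phosphatase inhibitors. 50 µg protein resolved on 10% SDS-PAGE, transferred to PVDF, blocked 2 h in 5% skim milk/TBST at 4 °C. Probed 2 h with rabbit anti-Her-2 and anti-Hsp-70 (1:3000); β-tubulin also blotted.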
Background: A western blot detects proteins with antibodies after separation by electrophoresis.

Data set [2] can be described thus: Antiproliferative activity against human DU145 cells after 48 hrs by MTT assay. In kind it is functional, cell-based, DU-145. As to conditions: for IC50: Homo sapiens, DU-145, 48 h. The gist of the method: (§2)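 5000 cells seeded per well in RPMI complete medium; next day medium replaced with medium containing a range of compound concentrations, with a no-drug control and 17-AAG as reference. After 48 h at 37 °C, 5% CO2, MTT (4 mg/mL solution) added for 3 h. Formazan dissolved in DMSO, absorbance read at 540 nm. Triplicate determinations; mean SD from dose-response curves of three independent experiments.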

Data set [3] has as its target T1, Heat shock protein HSP90 (Homo sapiens). As to the kind of experiment: Inhibition of HSP90 in human MCF7 cells assessed as induction of HSP70 protein expression at 50 uM after 24 hrs by Western blot method relative to control. In kind it is cell-based. A digest of the protocol:
as §1

The nature of data set [4]: Antiproliferative activity against human A549 cells after 48 hrs by MTT assay. In kind it is functional, cell-based. To be noted: for IC50: Homo sapiens, A549, 48 h. The gist of the method:
as §2
In general terms: Tetrazolium dyes change colour on reduction, which living cells bring about.

Data set [5] can be described thus: Effect on beta-tubulin protein expression in human MCF7 cells at 50 uM after 24 hrs by Western blot method. In kind it is cell-based. As to conditions: mcf7, 24 h. A digest of the protocol:
as §1

The nature of data set [6]: Antiproliferative activity against human MCF7 cells after 48 hrs by MTT assay. To be noted: for IC50: Homo sapiens, MCF7, 48 h. In kind it is functional, cell-based. The gist of the method: as §2

Regarding `COc1cc(-c2cc(CO)c3cc4c(cc3n2)OCCO4)cc(OC)c1OC`, the inhibition – broadly, the drop in the measured response relative to a control, in per cent – in data set [1] was above 50%. In addition, the half-maximal inhibitory concentration (IC50) (in general, the concentration needed to halve the response being measured) in data set [2] worked out at 64.2 µM; in data set [4] it was 46.9 µM; in data set [6], 4.53 µM. In data set [3], the inhibition entry was “Active”. In data set [5], the Activity entry is “Non-Toxic”.

Consider `COc1ccc(-c2cc(C(=O)O)c3cc4c(cc3n2)OCCO4)cc1OC`, for which the 50% inhibitory concentration (IC50) in data set [2], in data set [4] and in data set [6] was above 100 µM in each case.

On to `COc1ccc(-c2cc(C(=O)O)c3cc4c(cc3n2)OCCO4)cc1O`, for which the IC50 in data set [2], in data set [4] and in data set [6] was above 100 µM in each case.

On to `COc1cc(-c2cc(C(=O)O)c3cc4c(cc3n2)OCCO4)cc(OC)c1OC`, for which the IC50 in data set [2], in data set [4] and in data set [6] was above 100 µM each time.

Consider `O=C(O)c1cc(-c2ccccc2)nc2cc3c(cc12)OCCO3`, for which the IC50 in data set [2], in data set [4] and in data set [6] was above 100 µM throughout.

As to `COc1ccc(-c2cc(CO)c3cc4c(cc3n2)OCCO4)cc1OC`, in data set [1], the inhibition was above 50%. In addition, the results for the IC50 in data set [2], in data set [4] and in data set [6] were 11.5 µM, 82.1 µM and 6.7 µM, respectively. Further, the inhibition entry in data set [3] is “Active”. For the same molecule, the Activity result in data set [5] is listed as “Non-Toxic”.

`OCc1cc(-c2ccccc2)nc2cc3c(cc12)OCCO3`: in data set [1], the inhibition was above 50%. In addition, the IC50 in data set [2] was 86.1 µM; in data set [4] it was above 100 µM; in data set [6] it was 22.7 µM. In addition, in data set [3], the inhibition result was “Active”. Further, the Activity entry in data set [5] was “Non-Toxic”.

Consider `O=C(O)c1cc(-c2ccc(O)cc2)nc2cc3c(cc12)OCCO3`, for which the IC50 in data set [2], in data set [4] and in data set [6] was above 100 µM in each case.

In the case of `Cc1ccc(-c2cc(C(=O)O)c3cc4c(cc3n2)OCCO4)cc1`, the IC50 in data set [2], in data set [4] and in data set [6] was above 100 µM each time.

Take `C=CCNC1=C2C[C@@H](C)C[C@H](OC)[C@H](O)[C@@H](C)/C=C(\C)[C@H](OC(N)=O)[C@@H](OC)/C=C\C=C(/C)C(=O)NC(=CC1=O)C2=O` [TANESPIMYCIN]: the IC50 in data set [2] was determined as 0.282 µM; in data set [4], 0.286 µM; in data set [6], 0.192 µM.

As to `Oc1ccc(/C=N/c2ccc3c(c2)OCCO3)cc1`, the Activity in data set [2], in data set [4] and in data set [6] was above 100 µM in each case.

On to `COc1ccc(-c2cc(C(=O)O)c3cc4c(cc3n2)OCCO4)cc1`, for which the IC50 in data set [2], in data set [4] and in data set [6] was above 100 µM throughout.

For the molecule `COc1cc(-c2cc(C(=O)O)c3cc4c(cc3n2)OCCO4)ccc1O`, the IC50 in data set [2], in data set [4] and in data set [6] was above 100 µM each time.

As for `CC(=O)Nc1ccc(-c2cc(C(=O)O)c3cc4c(cc3n2)OCCO4)cc1`, the IC50 in data set [2], in data set [4] and in data set [6] was above 100 µM throughout.

As to `COc1cc(/C=N/c2ccc3c(c2)OCCO3)ccc1O`, the Activity in data set [2], in data set [4] and in data set [6] was above 100 µM in each case.

Regarding `COc1cc(/C=N/c2ccc3c(c2)OCCO3)cc(OC)c1OC`, the Activity in data set [2], in data set [4] and in data set [6] was above 100 µM each time.

As to `COc1cc(-c2cc(CO)c3cc4c(cc3n2)OCCO4)ccc1O`, the inhibition in data set [1] was above 50%. Also, the IC50 was 86.8 µM in data set [2], 87.8 µM in data set [4] and 25.7 µM in data set [6]. Also, in data set [3], the inhibition result was “Active”. In data set [5], the Activity result was “Non-Toxic”.

Turning to `COc1ccc(-c2cc(CO)c3cc4c(cc3n2)OCCO4)cc1O`, the inhibition in data set [1] was above 50%. Further, the concentration for half-maximal inhibition (IC50) in data set [2] worked out at 89.7 µM; in data set [4] it was 94.2 µM; in data set [6], 40 µM. In addition, in data set [3], the inhibition result was “Active”. For the same molecule, in data set [5], the Activity result was “Non-Toxic”.

With `O=C(O)c1cc(-c2cccc(O)c2)nc2cc3c(cc12)OCCO3`, the IC50 in data set [2], in data set [4] and in data set [6] was above 100 µM each time.

For the molecule `COc1ccc(-c2cc(CO)c3cc4c(cc3n2)OCCO4)cc1`, in data set [1], the inhibition was above 50%. Besides, the values for the IC50 in data set [2], in data set [4] and in data set [6] were 21.4 µM, above 100 µM and 24 µM, respectively. Further, the inhibition entry in data set [3] was “Active”. Further, in data set [5], the Activity result is “Non-Toxic”.

As to `COc1ccc(/C=N/c2ccc3c(c2)OCCO3)cc1OC`, the Activity in data set [2], in data set [4] and in data set [6] was above 100 µM each time.
